What all share (details): stereoisomer not certain
In one experiment the target is T1, UniProt L7N210.
T1 sequence (whole entry): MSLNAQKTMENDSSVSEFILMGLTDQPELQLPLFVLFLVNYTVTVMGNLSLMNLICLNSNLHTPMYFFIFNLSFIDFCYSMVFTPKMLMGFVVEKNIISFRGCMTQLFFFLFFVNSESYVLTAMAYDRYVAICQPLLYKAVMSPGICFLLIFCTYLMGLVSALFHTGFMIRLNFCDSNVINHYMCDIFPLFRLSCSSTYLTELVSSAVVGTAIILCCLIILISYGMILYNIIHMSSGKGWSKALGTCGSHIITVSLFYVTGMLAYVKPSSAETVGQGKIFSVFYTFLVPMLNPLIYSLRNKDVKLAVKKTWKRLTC
Put shortly: (§1)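 Transient luciferase assays in mammalian cell lines were common, though methods varied by source. The values come from published papers and their supplementary material, with extra details from the original authors when needed. Responsive refers to a measured signal the original authors judged statistically different from baseline, and non-responsive (inactive) to the remainder.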

In the next experiment the target is T2, UniProt Q7TQV4.
T2 sequence (whole entry): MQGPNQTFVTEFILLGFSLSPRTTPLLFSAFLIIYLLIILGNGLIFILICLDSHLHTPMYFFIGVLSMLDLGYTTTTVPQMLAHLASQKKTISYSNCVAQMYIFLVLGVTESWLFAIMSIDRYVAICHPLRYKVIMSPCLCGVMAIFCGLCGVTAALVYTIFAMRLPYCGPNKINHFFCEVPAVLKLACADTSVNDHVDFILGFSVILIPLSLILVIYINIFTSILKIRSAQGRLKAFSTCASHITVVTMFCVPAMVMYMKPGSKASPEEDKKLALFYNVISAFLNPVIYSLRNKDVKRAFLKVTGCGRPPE
Put shortly: as §1

For a further experiment, the target named is T3, UniProt Q7TR71.
T3 sequence (whole entry): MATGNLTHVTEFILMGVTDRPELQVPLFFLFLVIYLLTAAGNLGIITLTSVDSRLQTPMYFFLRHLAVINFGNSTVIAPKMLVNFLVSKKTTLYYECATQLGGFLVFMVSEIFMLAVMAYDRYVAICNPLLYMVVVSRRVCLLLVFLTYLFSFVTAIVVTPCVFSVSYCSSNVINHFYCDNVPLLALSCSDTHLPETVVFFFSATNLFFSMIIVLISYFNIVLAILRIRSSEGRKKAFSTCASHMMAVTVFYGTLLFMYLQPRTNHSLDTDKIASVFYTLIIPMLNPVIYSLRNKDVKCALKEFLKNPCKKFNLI
The essentials:
as §1

The next experiment concerns the target T4, UniProt Q7TRA3.
T4 sequence (whole entry): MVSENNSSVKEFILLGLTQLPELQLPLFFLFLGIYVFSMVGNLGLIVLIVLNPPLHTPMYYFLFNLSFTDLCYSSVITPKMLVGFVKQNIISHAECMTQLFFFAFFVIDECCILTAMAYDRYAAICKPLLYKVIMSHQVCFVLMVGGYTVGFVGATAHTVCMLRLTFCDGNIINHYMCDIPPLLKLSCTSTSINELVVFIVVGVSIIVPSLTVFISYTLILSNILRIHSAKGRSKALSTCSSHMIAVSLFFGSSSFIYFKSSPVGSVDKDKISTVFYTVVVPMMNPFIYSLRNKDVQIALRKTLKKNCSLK
Put shortly:
as §1

The target of another experiment is T5, UniProt Q7TRE4.
T5 sequence (whole entry): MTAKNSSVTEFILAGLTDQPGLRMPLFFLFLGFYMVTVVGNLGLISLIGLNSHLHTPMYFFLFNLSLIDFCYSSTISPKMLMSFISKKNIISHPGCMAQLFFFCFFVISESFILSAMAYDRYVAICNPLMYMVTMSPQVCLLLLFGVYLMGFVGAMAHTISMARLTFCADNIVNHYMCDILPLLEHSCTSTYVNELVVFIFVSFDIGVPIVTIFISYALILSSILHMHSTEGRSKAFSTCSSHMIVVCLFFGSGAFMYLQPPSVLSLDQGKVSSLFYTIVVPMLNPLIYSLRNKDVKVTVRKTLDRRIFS
The essentials: as §1

Another experiment concerns the target T6, UniProt Q3KPB0.
T6 sequence (whole entry): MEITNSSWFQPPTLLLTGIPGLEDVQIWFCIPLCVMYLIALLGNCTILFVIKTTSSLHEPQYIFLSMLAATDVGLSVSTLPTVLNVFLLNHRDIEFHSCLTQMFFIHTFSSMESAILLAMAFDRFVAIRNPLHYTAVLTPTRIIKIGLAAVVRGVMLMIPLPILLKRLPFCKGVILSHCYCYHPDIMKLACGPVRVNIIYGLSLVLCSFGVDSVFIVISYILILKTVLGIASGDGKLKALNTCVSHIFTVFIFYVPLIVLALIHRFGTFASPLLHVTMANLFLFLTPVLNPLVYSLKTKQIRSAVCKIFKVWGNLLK
Put shortly: as §1

A further experiment has as its target T7, UniProt Q3U0P3.
T7 sequence (whole entry): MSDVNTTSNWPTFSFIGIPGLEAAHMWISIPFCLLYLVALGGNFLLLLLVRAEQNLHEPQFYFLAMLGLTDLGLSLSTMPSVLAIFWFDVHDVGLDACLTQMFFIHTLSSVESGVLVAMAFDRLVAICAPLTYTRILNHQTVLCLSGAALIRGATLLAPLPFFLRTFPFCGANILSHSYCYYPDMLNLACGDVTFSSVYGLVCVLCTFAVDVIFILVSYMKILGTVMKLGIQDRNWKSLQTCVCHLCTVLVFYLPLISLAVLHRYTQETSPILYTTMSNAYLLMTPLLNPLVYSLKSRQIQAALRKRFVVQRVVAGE
The essentials: as §1

For a further experiment, the target named is T8, UniProt Q7TQU8.
T8 sequence (whole entry): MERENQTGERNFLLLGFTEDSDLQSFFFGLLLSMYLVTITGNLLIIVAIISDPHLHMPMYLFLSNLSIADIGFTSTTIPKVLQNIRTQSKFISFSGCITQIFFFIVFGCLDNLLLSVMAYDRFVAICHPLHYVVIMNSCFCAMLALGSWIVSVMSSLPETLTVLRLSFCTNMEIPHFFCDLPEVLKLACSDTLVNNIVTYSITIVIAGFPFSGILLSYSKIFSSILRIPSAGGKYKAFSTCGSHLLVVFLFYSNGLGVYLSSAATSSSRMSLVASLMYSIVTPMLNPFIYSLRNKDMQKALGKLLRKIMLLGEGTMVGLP
The essentials:
as §1

Another experiment addresses T9, UniProt Q7TR79.
T9 sequence (whole entry): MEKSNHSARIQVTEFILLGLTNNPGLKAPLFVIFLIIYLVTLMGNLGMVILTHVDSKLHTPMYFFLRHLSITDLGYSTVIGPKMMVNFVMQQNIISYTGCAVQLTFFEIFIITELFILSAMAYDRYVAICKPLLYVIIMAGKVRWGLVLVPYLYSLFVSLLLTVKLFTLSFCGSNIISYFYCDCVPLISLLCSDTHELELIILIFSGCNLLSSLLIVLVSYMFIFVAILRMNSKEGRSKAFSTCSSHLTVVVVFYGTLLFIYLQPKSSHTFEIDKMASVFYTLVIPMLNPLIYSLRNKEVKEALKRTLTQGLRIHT
The essentials: as §1

The target in another experiment is UniProt Q7TRM0. Put shortly:
as §1

The values that follow come from the M2OR odorant receptor database.
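Note: active if original authors judged signal statistically different from baseline.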

Sequence of UniProt Q7TRM0 (Q7TRM0 as listed by the source): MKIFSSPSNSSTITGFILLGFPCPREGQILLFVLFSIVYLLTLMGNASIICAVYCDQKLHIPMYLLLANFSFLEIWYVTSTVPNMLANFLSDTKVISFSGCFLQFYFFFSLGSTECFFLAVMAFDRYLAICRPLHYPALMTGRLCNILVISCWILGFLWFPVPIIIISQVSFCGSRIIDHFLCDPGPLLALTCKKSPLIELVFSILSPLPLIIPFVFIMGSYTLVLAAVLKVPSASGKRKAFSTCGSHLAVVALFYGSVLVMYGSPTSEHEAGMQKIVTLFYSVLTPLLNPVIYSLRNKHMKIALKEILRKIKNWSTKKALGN

For `CCC1CCC(=O)O1` (centres undefined), the “odorant receptor agonist call” value with UniProt L7N210, with UniProt Q7TRA3 and in the experiment with UniProt Q7TRE4 was “inactive” each time. In addition, the “odorant receptor agonist call” value with UniProt Q7TQV4 and with UniProt Q7TR71 was “active” in each case.
For `COc1ccc(C=O)cc1`, the “odorant receptor agonist call” value in the experiment with UniProt L7N210 is “active”. Further, the “odorant receptor agonist call” value with UniProt Q3KPB0, with UniProt Q3U0P3, with UniProt Q7TQU8 and with UniProt Q7TR79 was “inactive” in each case.
Consider `OCc1ccc2c(c1)OCO2`, for which the “odorant receptor agonist call” value with UniProt L7N210, with UniProt Q3KPB0, with UniProt Q3U0P3, with UniProt Q7TQU8 and with UniProt Q7TR79 was “inactive” throughout.
Take `Cc1ccc(OC(=O)Cc2ccccc2)cc1`: the “odorant receptor agonist call” value with UniProt L7N210, with UniProt Q3KPB0, with UniProt Q3U0P3, with UniProt Q7TQU8 and with UniProt Q7TR79 was “inactive” in each case.
Regarding `C=CCOC(=O)Cc1ccccc1`, the “odorant receptor agonist call” value with UniProt L7N210, with UniProt Q3KPB0, with UniProt Q3U0P3, with UniProt Q7TQU8, in the experiment with UniProt Q7TQV4 and with UniProt Q7TR71 was “inactive” in each case. The “odorant receptor agonist call” value with UniProt Q7TR79, with UniProt Q7TRA3 and with UniProt Q7TRE4 was “inactive” throughout.
Consider `O=c1cc(O)c2ccccc2o1`, for which the “odorant receptor agonist call” value with UniProt L7N210, with UniProt Q3KPB0, with UniProt Q3U0P3, in the experiment with UniProt Q7TQU8, with UniProt Q7TQV4 and with UniProt Q7TR71 was “inactive” each time. Moreover, the “odorant receptor agonist call” value with UniProt Q7TR79, in the experiment with UniProt Q7TRA3 and with UniProt Q7TRE4 was “inactive” throughout.
With `CC(C=O)Cc1ccc2c(c1)OCO2` (centres undefined), in the experiment with UniProt L7N210, the “odorant receptor agonist call” value was “active”. Further, the “odorant receptor agonist call” value with UniProt Q3KPB0, with UniProt Q3U0P3, in the experiment with UniProt Q7TQU8 and with UniProt Q7TR79 was “inactive” in each case.
In the case of `C=CCc1ccccc1`, the “odorant receptor agonist call” value with UniProt L7N210, with UniProt Q7TQV4, with UniProt Q7TR71, in the experiment with UniProt Q7TRA3 and with UniProt Q7TRE4 was “inactive” in each case.
For the compound `O=CC=Cc1ccccc1`, the “odorant receptor agonist call” value with UniProt L7N210, with UniProt Q3KPB0, in the experiment with UniProt Q3U0P3, with UniProt Q7TQU8 and with UniProt Q7TR79 was “inactive” throughout.
As for `Oc1ccccc1Br`, the “odorant receptor agonist call” value with UniProt L7N210, with UniProt Q3KPB0, in the experiment with UniProt Q3U0P3, with UniProt Q7TQU8 and with UniProt Q7TR79 was “inactive” each time.
Regarding `CCCCC(Br)C(=O)O` (centres undefined), the “odorant receptor agonist call” value with UniProt L7N210 is “active”. Moreover, the “odorant receptor agonist call” value with UniProt Q3KPB0, with UniProt Q3U0P3, with UniProt Q7TQU8 and in the experiment with UniProt Q7TR79 was “inactive” in each case.
With `CCCCCCC(Br)C(=O)O` (centres undefined), the “odorant receptor agonist call” value with UniProt L7N210, in the experiment with UniProt Q3KPB0, in the experiment with UniProt Q3U0P3, in the experiment with UniProt Q7TQU8 and with UniProt Q7TR79 was “inactive” throughout.
As for `O=C(O)CCCCCCCBr`, the “odorant receptor agonist call” value in the experiment with UniProt Q7TRM0 was “inactive”.
Take `C=C(C)C1CC=C(C=O)CC1` (centres undefined): in the experiment with UniProt L7N210, the “odorant receptor agonist call” value was “active”. The “odorant receptor agonist call” value in the experiment with UniProt Q3KPB0, in the experiment with UniProt Q3U0P3, with UniProt Q7TQU8 and in the experiment with UniProt Q7TR79 was “inactive” each time.
Regarding `O=Cc1ccc2c(c1)OCO2`, in the experiment with UniProt L7N210, the “odorant receptor agonist call” value is “active”. Further, the “odorant receptor agonist call” value in the experiment with UniProt Q3KPB0, with UniProt Q3U0P3, with UniProt Q7TQU8 and with UniProt Q7TR79 was “inactive” throughout.
Regarding `O=Cc1ccccc1`, the “odorant receptor agonist call” value in the experiment with UniProt L7N210, in the experiment with UniProt Q3KPB0, with UniProt Q3U0P3, with UniProt Q7TQU8 and with UniProt Q7TR79 was “inactive” in each case.
`CSSC`: the “odorant receptor agonist call” value in the experiment with UniProt L7N210, in the experiment with UniProt Q3KPB0, with UniProt Q3U0P3, with UniProt Q7TQU8 and in the experiment with UniProt Q7TR79 was “inactive” in each case.
